Reference: ChEMBL document CHEMBL2163241, “Human neutrophil elastase phosphonic inhibitors with improved potency of action” (J Med Chem, 2012)

Experiments:
Homo sapiens [1] = organism: Homo sapiens; test: Selectivity ratio of Kinact/Ki ratio for human leukocyte elastase to Kinact/Ki ratio for chymotrypsin
[2] = Inhibition of trypsin at 25 uM assessed as Kinact/Ki ratio incubated for 15 mins by spectrofluorometry
[3] = Inhibition of chymotrypsin at 25 uM assessed as Kinact/Ki ratio incubated for 15 mins by spectrofluorometry
[4] = biological target: Pancreatic elastase (Sus scrofa) (UniProt P08419+P00772); test: Inhibition of porcine pancreatic elastase at 25 uM assessed as Kinact/Ki ratio incubated for 15 mins by spectrofluorometry; format: protein assay
[5] = biological target: T1, Neutrophil elastase (Homo sapiens) (UniProt P08246); test: Inhibition of human leukocyte elastase at 25 uM assessed as Kinact/Ki ratio incubated for 15 mins by spectrofluorometry
T1 sequence (whole entry): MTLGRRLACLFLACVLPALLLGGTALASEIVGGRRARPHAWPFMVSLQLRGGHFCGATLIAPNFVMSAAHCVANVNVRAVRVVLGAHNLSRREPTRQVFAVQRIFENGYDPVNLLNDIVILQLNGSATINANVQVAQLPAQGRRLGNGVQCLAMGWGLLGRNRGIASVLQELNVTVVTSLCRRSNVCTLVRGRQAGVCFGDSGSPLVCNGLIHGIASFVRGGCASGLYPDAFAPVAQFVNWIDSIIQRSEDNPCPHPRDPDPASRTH

[6] = Selectivity ratio of Kinact/Ki ratio for porcine pancreatic elastase to Kinact/Ki ratio for human leukocyte elastase
Homo sapiens [7] = organism: Homo sapiens; test: Selectivity ratio of Kinact/Ki ratio for chymotrypsin to Kinact/Ki ratio for human leukocyte elastase
[8] = biological target: T1, Neutrophil elastase (Homo sapiens); test: Irreversible inhibition of human leukocyte elastase assessed as recovery of enzyme activity using MeOSuc-AAPV-AFC substrate at 200 uM treated for 15 mins followed by dialysis measured up to 50 days by fluorescence assay; parameters: scale not given: the % may be the effect or the level left
[9] = Solubility in 80% human plasma at […] incubated at 37 degC by HPLC; format: ADME, cell-free
[10] = Solubility in pH 7.4 PBS buffer at […] incubated at 37 degC by HPLC; format: physicochemical
[11] = Half life in 80% human plasma at […] incubated at 37 degC by HPLC; format: ADME, cell-free
Method in brief: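 DMSO stock (50 mM) added to freshly isolated pooled healthy-donor human plasma diluted to 80% with PBS pH 7.4, final 3 mg/mL or 0.1 mg/mL; incubated 37 °C; compound remaining monitored by HPLC over time to give half-life.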

[12] = Half life in pH 7.4 PBS buffer at […] incubated at 37 degC by HPLC; format: physicochemical
[13] = Chemical stability in pH 7.4 PBS buffer assessed as compound remaining at […] measured after 6 days at 37 degC by HPLC; format: physicochemical; conditions: read-out: Stability
[14] = Drug degradation in pH 7.4 PBS buffer assessed as compound hydrolysis at […] measured after 48 hrs at 37 degC by HPLC; format: physicochemical; conditions: read-out: Drug degradation

Row | Structure (SMILES) | Ratio (Homo sapiens [1]) | Ratio [2] | Ratio [3] | Ratio [4] | Ratio [5] | Ratio [6] | Ratio (Homo sapiens [7]) | Activity [8] | solubility [9] | solubility [10] | half-life [11] | half-life [12] | remaining at 144 h [13] | degraded at 48 h [14] | inhibition [2] | inhibition [3]
1 | COC(=O)c1cccc(OP(=O)(Oc2cccc(C(=O)OC)c2)C(CC(C)C)NC(=O)[C@@H]2CCCN2C(=O)[C@@H](NC(=O)OC(C)(C)C)C(C)C)c1 (stereo partly specified) | > 1.3 | 2800 M⁻¹ s⁻¹ | 166000 M⁻¹ s⁻¹ | 76900 M⁻¹ s⁻¹ | 122000 M⁻¹ s⁻¹ | – | – | – | – | – | – | – | – | – | – | –
2 | CSc1ccc(OP(=O)(Oc2ccc(SC)cc2)[C@@H](NC(=O)[C@@H]2CCCN2C(=O)[C@@H](NC(=O)COc2ccc(OCC(=O)O)cc2)C(C)C)C(C)C)cc1 | – | < 50 M⁻¹ s⁻¹ | 6450 M⁻¹ s⁻¹ | 39200 M⁻¹ s⁻¹ | 2.35e+06 M⁻¹ s⁻¹ | 60 | 365 | 15% | – | – | – | – | – | – | – | –
3 | CSc1ccc(OP(=O)(Oc2ccc(SC)cc2)[C@@H](NC(=O)[C@@H]2CCCN2C(=O)[C@@H](NC(=O)Cn2ccc(=O)n(CC(=O)O)c2=O)C(C)C)C(C)C)cc1 | – | 235 M⁻¹ s⁻¹ | 40200 M⁻¹ s⁻¹ | 309000 M⁻¹ s⁻¹ | 1.08e+06 M⁻¹ s⁻¹ | 3.5 | 27 | – | – | – | – | – | – | – | – | –
4 | CSc1ccc(OP(=O)(Oc2ccc(SC)cc2)C(NC(=O)[C@@H]2CCCN2C(=O)[C@@H](NC(=O)Cn2ccc(=O)n(CC(=O)O)c2=O)C(C)C)C(C)C)cc1 (mixture of isomers) | – | 130 M⁻¹ s⁻¹ | 28300 M⁻¹ s⁻¹ | 140000 M⁻¹ s⁻¹ | 460000 M⁻¹ s⁻¹ | – | – | – | 6.22 mM | 6.22 mM | 4.55 h | 100 h | – | – | – | –
5 | CSc1ccc(OP(=O)(Oc2ccc(SC)cc2)C(NC(=O)[C@@H]2CCCN2C(=O)[C@@H](NC(=O)Cn2cc(C)c(=O)n(CC(=O)O)c2=O)C(C)C)C(C)C)cc1 (mixture of isomers) | – | 140 M⁻¹ s⁻¹ | 22900 M⁻¹ s⁻¹ | 118000 M⁻¹ s⁻¹ | 965000 M⁻¹ s⁻¹ | 8.2 | 42 | – | 6.11 mM | 6.11 mM | 3.95 h | 100 h | – | – | – | –
6 | CSc1ccc(OP(=O)(Oc2ccc(SC)cc2)C(NC(=O)[C@@H]2CCCN2C(=O)[C@@H](NC(=O)OC(C)(C)C)C(C)C)C(C)C)cc1 (mixture of isomers) | – | < 50 M⁻¹ s⁻¹ | 900 M⁻¹ s⁻¹ | 14000 M⁻¹ s⁻¹ | 217000 M⁻¹ s⁻¹ | 15 | – | – | 0.36 mM | 0.36 mM | 6.2 h | 28 h | – | – | – | –
7 | CSc1ccc(OP(=O)(Oc2ccc(SC)cc2)C(NC(=O)[C@@H]2CCCN2C(=O)[C@@H](NC(=O)COc2ccc(OCC(=O)O)cc2)C(C)C)C(C)C)cc1 (mixture of isomers) | – | < 50 M⁻¹ s⁻¹ | 4000 M⁻¹ s⁻¹ | 19100 M⁻¹ s⁻¹ | 970000 M⁻¹ s⁻¹ | 50.8 | 245 | – | 6.23 mM | 6.23 mM | 8 h | 150 h | > 50% | 16% | – | –
8 | COc1ccc(C(=O)N[C@H](C(=O)N2CCC[C@H]2C(=O)NC(C(C)C)P(=O)(Oc2ccc(SC)cc2)Oc2ccc(SC)cc2)C(C)C)cc1 (mixture of isomers) | – | < 50 M⁻¹ s⁻¹ | < 50 M⁻¹ s⁻¹ | 4700 M⁻¹ s⁻¹ | 304000 M⁻¹ s⁻¹ | – | – | – | 0.17 mM | 0.17 mM | 3.8 h | 26 h | – | – | – | –
9 | CC(C)C(NC(=O)[C@@H]1CCCN1C(=O)[C@@H](NC(=O)OC(C)(C)C)C(C)C)P(=O)(Oc1ccccc1)Oc1ccccc1 (mixture of isomers) | – | < 50 M⁻¹ s⁻¹ | < 50 M⁻¹ s⁻¹ | 22800 M⁻¹ s⁻¹ | 46100 M⁻¹ s⁻¹ | 2 | – | – | – | – | – | – | – | – | – | –
10 | CC(C)[C@H](NC(=O)OC(C)(C)C)C(=O)N1CCC[C@H]1C(=O)NC(C)P(=O)(Oc1ccc(C(C)(C)C)cc1)Oc1ccc(C(C)(C)C)cc1 (mixture of isomers) | – | – | < 50 M⁻¹ s⁻¹ | < 50 M⁻¹ s⁻¹ | < 50 M⁻¹ s⁻¹ | – | – | – | – | – | – | – | – | – | < 5% | –
11 | CC(C)c1ccc(OP(=O)(Oc2ccc(C(C)C)cc2)C(C)NC(=O)[C@@H]2CCCN2C(=O)[C@@H](NC(=O)OC(C)(C)C)C(C)C)cc1 (mixture of isomers) | – | – | < 50 M⁻¹ s⁻¹ | 300 M⁻¹ s⁻¹ | < 50 M⁻¹ s⁻¹ | – | – | – | – | – | – | – | – | – | < 5% | –
12 | CCCC(NC(=O)[C@@H]1CCCN1C(=O)[C@@H](NC(=O)OC(C)(C)C)C(C)C)P(=O)(Oc1ccc(C(C)(C)C)cc1)Oc1ccc(C(C)(C)C)cc1 (mixture of isomers) | – | – | – | < 50 M⁻¹ s⁻¹ | < 50 M⁻¹ s⁻¹ | – | – | – | – | – | – | – | – | – | < 5% | < 5%
13 | CCCC(NC(=O)[C@@H]1CCCN1C(=O)[C@@H](NC(=O)OC(C)(C)C)C(C)C)P(=O)(Oc1ccc(SC)cc1)Oc1ccc(SC)cc1 (mixture of isomers) | – | 420 M⁻¹ s⁻¹ | 2800 M⁻¹ s⁻¹ | 54800 M⁻¹ s⁻¹ | 56200 M⁻¹ s⁻¹ | – | 20 | – | – | – | – | – | – | – | – | –
14 | CCCCC(NC(=O)[C@@H]1CCCN1C(=O)[C@@H](NC(=O)OC(C)(C)C)C(C)C)P(=O)(Oc1ccc(SC)cc1)Oc1ccc(SC)cc1 (mixture of isomers) | – | < 50 M⁻¹ s⁻¹ | 4250 M⁻¹ s⁻¹ | 9700 M⁻¹ s⁻¹ | 8100 M⁻¹ s⁻¹ | – | 2 | – | – | – | – | – | – | – | – | –
15 | CCc1ccc(OP(=O)(Oc2ccc(CC)cc2)C(C)NC(=O)[C@@H]2CCCN2C(=O)[C@@H](NC(=O)OC(C)(C)C)C(C)C)cc1 (mixture of isomers) | – | – | < 50 M⁻¹ s⁻¹ | 1100 M⁻¹ s⁻¹ | 870 M⁻¹ s⁻¹ | – | – | – | – | – | – | – | – | – | < 5% | –
